Source: PubChem
CHT block – inhibitors of human choline transporter CHT; Q9GZV3; 0.86% of 310,000 active; B-score at 10 µM; CHT-expressing cells, membrane potential dye, choline response; stronger effect = lower value;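 active means B-score over 3 SD under the library average, and starting fluorescence ratio not unusually high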;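 further: choline stimulus applied at its EC90 after an EC20 pre-addition; B-score computed on integrated fluorescence ratio after choline addition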
TNAP act hi DEA – increases human TNAP activity under high phosphate acceptor concentration | purified TNAP, CDP-star luminescence, 1 M DEA, 30 min; stronger effect = higher value; 0 = EDTA background, 1 = DMSO-only activity | activation factor at 20 µM | 200,000 tested, under 10 active | AID 1136;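 active means activation factor at least 2 at 20 µM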
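Dosing: 20 µM single point. System: human TNAP. Amount: TNAP 1/800 final. Incubation: 30 min, room temperature. Read-out: TNAP activation factor scaled between EDTA and DMSO control wells. Signal: luminescence from CDP-star hydrolysis. Medium: 1 M DEA, pH 9.8, Mg2+, Zn2+. Control set: EDTA negative control, DMSO positive control.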
TNAP inh hi DEA – TNAP (human) inhibition, high acceptor | P05186 | purified TNAP, CDP-star luminescence, 1 M DEA | inhibition, % at 20 µM | 0.03% of 200,000 active | AID 1135;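 active means over 50% inhibition of tissue-nonspecific alkaline phosphatase at 20 µM in the single-dose screen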;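 further: plate controls were DMSO wells for no effect and EDTA-quenched wells as full inhibition for full effect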
ABCB6 inh 2 – blocks the human ABCB6 transporter. Q9NP58. AID 602162. 0.19% of 360,000 active. K562-ABCB6 porphyrin accumulation, flow cytometry, 1 h; stronger effect = lower value. fluorescence ratio to DMSO, % at 10 µM;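 active means fluorescence ratio to DMSO below 75%, the collection mean minus 3 SD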;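 further: signal is porphyrin accumulated inside mitochondria; 100% equals median channel fluorescence of DMSO control wells; lower ratio means ABCB6 inhibition with less porphyrin fluorescence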
Target sequence (Q9NP58 whole entry, looked up): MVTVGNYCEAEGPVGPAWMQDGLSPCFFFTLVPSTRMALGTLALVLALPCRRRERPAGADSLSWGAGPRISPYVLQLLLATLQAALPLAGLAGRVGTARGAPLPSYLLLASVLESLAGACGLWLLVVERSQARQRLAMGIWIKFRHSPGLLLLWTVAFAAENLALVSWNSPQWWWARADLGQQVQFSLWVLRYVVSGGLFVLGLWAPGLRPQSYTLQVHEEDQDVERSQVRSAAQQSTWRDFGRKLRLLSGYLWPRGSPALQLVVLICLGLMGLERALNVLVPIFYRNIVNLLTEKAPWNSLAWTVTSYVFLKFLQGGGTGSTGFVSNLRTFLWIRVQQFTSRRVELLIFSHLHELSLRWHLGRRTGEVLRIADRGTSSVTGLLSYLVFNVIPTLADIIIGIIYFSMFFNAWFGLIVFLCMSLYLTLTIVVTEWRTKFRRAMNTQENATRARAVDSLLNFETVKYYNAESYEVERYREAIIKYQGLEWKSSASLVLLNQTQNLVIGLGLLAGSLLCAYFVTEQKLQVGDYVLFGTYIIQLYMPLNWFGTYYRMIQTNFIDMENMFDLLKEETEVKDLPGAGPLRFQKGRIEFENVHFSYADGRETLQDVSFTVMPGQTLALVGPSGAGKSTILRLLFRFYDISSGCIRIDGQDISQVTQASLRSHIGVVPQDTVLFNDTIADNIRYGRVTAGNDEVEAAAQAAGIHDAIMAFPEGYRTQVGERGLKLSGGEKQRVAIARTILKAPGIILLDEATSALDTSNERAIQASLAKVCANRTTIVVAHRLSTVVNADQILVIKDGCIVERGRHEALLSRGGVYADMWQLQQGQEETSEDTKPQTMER
CHT PAM – human CHT allosteric activation; Q9GZV3; CHT-expressing cells, membrane potential dye, choline EC20; stronger effect = higher value; LV-AA mutant CHT in HEK293 cells; B-score at 10 µM; 0.49% of 310,000 active;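 active means initial fluorescence not abnormally high and integrated response B-score, plate-corrected, over 3 SD above library mean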
TNAP inh no acc – blocks human TNAP activity with no phosphate acceptor present; P05186; purified TNAP, CDP-star luminescence, 30 min; inhibition, % at 20 µM; 0.26% of 200,000 active;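 active means tissue-nonspecific alkaline phosphatase inhibition above about 50% at 20 µM in the single-dose screen, limit read from the data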;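 further: 0% = DMSO negative control and 100% = EDTA positive control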
CHT act confirm – human CHT activation, confirmatory screen; CHT-expressing cells, membrane potential dye fluorescence (FDSS); % of choline EC20–EC90 response window; HEK293 expressing CHT LV-AA mutant; choline added at its EC20; activation, % at 10 µM; shares compounds with CHT PAM; AID 504833; 91% of 2,500 active;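 active means primary screen active, with duplicate mean activation above negative control mean plus 3 SD, cut at about 11% in these data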
HEK293 MP dye – counter-screen for CHT activators: effect in parental HEK293 cells; shares compounds with CHT PAM; 62% of 2,500 active; membrane potential dye fluorescence (FDSS); measured after EC20 choline addition; ratio readout change at 10 µM, hits read low;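 active means duplicate-averaged ratio beyond 3 SD from buffer wells, up or down, though filed actives are nearly all decreases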
ABCB6 blocker 1 – human ABCB6 transporter inhibition | shares compounds with ABCB6 inh 2 | K562-ABCB6 porphyrin accumulation, flow cytometry, 1 h; stronger effect = lower value | ratio response (% of DMSO), % at 10 µM | 700 tested, under 10 active;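 active means repeat-averaged ratio response below 75% of DMSO, the collection mean minus 3 SD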;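 further: median porphyrin fluorescence at 575 nm with 488 nm excitation from mitochondria; lower ratio means less porphyrin signal so ABCB6 inhibition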
An asterisk follows results filed as active; i = inactive; nt = no result shown. Most compounds without a hit are left out; they make up all but 1.4% or so of the library.

SMILES | CHT block | TNAP act hi DEA | TNAP inh hi DEA | ABCB6 inh 2 | CHT PAM | TNAP inh no acc | ABCB6 blocker 1 | others
Cc1nn(C(C)(C)C)c(OC(=O)c2cccs2)c1S(=O)(=O)c1ccccc1 | i | 1 | -2.0 | 74.0* | i | -8.6 | 101.0
Cc1cnc(C(=O)NC2CC(C)(C)Cc3c2cnn3-c2cccc(F)c2)cn1 (configuration not stated) | i | nt | nt | 90.0 | i | nt | nt
CCOC(=O)C1CCCN(C(=O)c2cn(C)c3ccc(S(=O)(=O)N4CCCC4)cc3c2=O)C1 (configuration not stated) | i | 1 | -3.6 | 57.0* | i | -5.9 | 102.0
CCOC(=O)C(C)Sc1cc(CS(=O)(=O)c2ccccc2)nc(-c2ccccc2)n1 (configuration not stated) | i | 1 | -3.4 | 90.0 | 7.7* | -8.0 | nt | CHT act confirm=5.7;HEK293 MP dye=i
CC(=O)c1cccc(NC(=O)CN2C(=O)NC3(CCCCCCC3)C2=O)c1 | i | 1 | -0.2 | 61.0* | i | -4.6 | 99.0
CN1CCN(NC(=O)c2cc(-c3ccc(Cl)s3)nc3ccccc23)CC1 | i | nt | nt | 72.0* | i | nt | 101.0 | CHT act confirm=6.7;HEK293 MP dye=-36.5*
CN1CCN(c2nc3ccccc3nc2C(C#N)C(=O)OC2CCCCC2)CC1 (configuration not stated) | i | 0.9 | 5.1 | 65.0* | 8.62* | 0.8 | 99.0 | CHT act confirm=44.4*;HEK293 MP dye=-47.9*
CCS(=O)(=O)N1CCN(c2ccc([N+](=O)[O-])c(NC(C)c3ccccc3)c2)CC1 (configuration not stated) | i | 0.9 | 9.7 | 95.0 | i | 5.9 | nt
CC1(C(=O)NS(=O)(=O)c2ccc(C#N)cc2)CCN1C(=O)C1(c2ccccc2)CCCC1 (configuration not stated) | nt | nt | nt | 101.0 | nt | nt | 100.0
CC(=O)c1cccc(-c2ccnc3c2CC(C(=O)Nc2cccc(N(C)C)c2)O3)c1 (configuration not stated) | nt | nt | nt | 92.0 | nt | nt | 99.0
CCCn1c(SCC(=O)Nc2ccc(C(=O)Nc3ccccc3OC)cc2)n[nH]c1=O | i | 1 | -4.1 | 68.0* | i | 6.9 | 98.0
CC1Cc2ccccc2N1C(=O)CSc1nc2c(c(=O)n(C)c(=O)n2C)n1Cc1ccccc1 (configuration not stated) | i | 1 | -3.4 | 100.0 | i | -1.0 | nt
CCOc1ccc(C(=O)CCC(=O)Nc2cc(C)ccn2)cc1 | i | nt | nt | 74.0* | i | nt | 104.0
O=C(Nc1cccc(Oc2ccccc2)c1)C1Cc2c(-c3ccco3)ccnc2O1 (configuration not stated) | nt | nt | nt | 69.0* | nt | nt | 97.0
COc1ccc(CNC(=O)CSc2nnc(C)s2)cc1 | i | 1.1 | -5.6 | 74.0* | i | -17.1 | 97.0
CCCc1ccc(S(=O)(=O)NCc2nnc(SC)n2C)cc1 | i | nt | nt | 63.0* | i | nt | 97.0
CC(=O)Nc1cccc(NC(=O)c2sc3ncn(CC(=O)N4CCCCC4)c(=O)c3c2C)c1 | nt | 1.1 | -6.6 | 101.0 | nt | -2.6 | 99.0
c1ccc(Cn2c[n+](Cc3ccccc3)c3ccccc32)cc1 | i | nt | nt | 97.0 | i | nt | nt | CHT act confirm=45.5*;HEK293 MP dye=i
Cc1cc(=O)n2nc(N3CCCC(C(=O)NCCCN4CC(C)CC(C)C4)C3)sc2n1 (configuration not stated) | i | nt | nt | 93.0 | i | nt | nt
Cc1ccccc1S(=O)(=O)NC(=O)C1(C)CCN1C(=O)C1(c2ccccc2)CC1 (configuration not stated) | nt | nt | nt | 102.0 | nt | nt | 101.0
CC1CCCCN1S(=O)(=O)c1ccc(N(C(=O)c2cnccn2)C(C(=O)NC2CCCC2)c2cccs2)cc1 (configuration not stated) | i | 1 | -4.9 | 70.0* | i | -20.0 | 101.0
O=C(Cc1ccccc1)NCCSCc1ccco1 | i | 1 | -0.9 | 105.0 | i | -4.9 | nt
Cc1ccc(Cn2nnc3c(=O)[nH]c(C4CCN(C(=O)c5cccs5)CC4)nc32)cc1 | i | 1 | -1.5 | 100.0 | i | -7.7 | 98.0
COCCn1c(SCC(=O)NCc2ccc3c(c2)OCO3)nc2ccccc2c1=O | i | 1.1 | -5.9 | 98.0 | i | -12.9 | nt
O=[N+]([O-])c1cccc(COc2ncnc3cc([N+](=O)[O-])ccc23)c1 | i | nt | nt | 10.0* | i | nt | 96.0
SMILES | CHT block | TNAP act hi DEA | TNAP inh hi DEA | ABCB6 inh 2 | CHT PAM | TNAP inh no acc | ABCB6 blocker 1 | others
CN(C)S(=O)(=O)c1cccc(NC(=O)C2Cc3ccccc3CN2C(=O)c2ccco2)c1 (configuration not stated) | i | nt | nt | 93.0 | i | nt | nt
O=C(Nc1cccc(Oc2ccccc2)c1)C1Cc2c(-c3ccccc3)ccnc2O1 (configuration not stated) | nt | nt | nt | 93.0 | nt | nt | 101.0
O=C1NCCCC1C(=O)N/N=C/c1cccc(Cl)c1 (configuration not stated) | i | nt | nt | 97.0 | i | nt | nt
CCN(CC)C(=O)Cn1cnc2sc(C(=O)Nc3cc(OC)c(OC)c(OC)c3)c(C)c2c1=O | i | 1 | -2.0 | 97.0 | i | -7.0 | 102.0
CN(C)CCNc1nc2c(c(=O)[nH]c(=O)n2C)n1CC(O)COc1ccc(Cl)cc1 (configuration not stated) | i | 1 | 0.6 | 99.0 | i | -2.8 | nt
O=c1cc(CSc2nnnn2-c2ccccc2)nc2nc[nH]n12 | i | 1 | 0.5 | 64.0* | i | -6.6 | 98.0
Cn1c(=O)c(=O)n(C)c2cc(S(=O)(=O)N3CCCC3C(=O)Nc3ccc(F)cc3)ccc21 (configuration not stated) | i | nt | nt | 108.0 | i | nt | nt
O=C(O)C(Cc1ccccc1)NS(=O)(=O)c1ccc2c(c1)OCCO2 (configuration not stated) | i | 1 | -1.5 | 68.0* | i | -10.5 | 96.0
CC1(C(=O)NS(=O)(=O)c2ccc(C#N)cc2)CCN1C(=O)C1(c2ccc(Cl)cc2)CC1 (configuration not stated) | nt | nt | nt | 101.0 | nt | nt | 100.0
COc1ccc(NC(=O)c2cccc(Oc3ccc([N+](=O)[O-])cc3Cl)c2)cc1 | i | 1 | -0.9 | 100.0 | i | -11.1 | nt
CCCNC(=O)CN1C(=O)COc2ccc(S(=O)(=O)N3CC(C)CC(C)C3)cc21 (configuration not stated) | i | nt | nt | 97.0 | i | nt | nt
COc1ccc(/C=C/C(=O)OCC(=O)NC2CCCCC2C)c(OC)c1 (configuration not stated) | nt | nt | nt | 100.0 | nt | nt | nt
Cc1ccnc(SCCn2c(N3CCOCC3)nc3c2c(=O)[nH]c(=O)n3C)n1 | i | nt | nt | 95.0 | 10.3* | nt | nt | CHT act confirm=65.1*;HEK293 MP dye=-58*
COc1ccc(C(=O)NNC(=O)c2ccccc2[N+](=O)[O-])cc1[N+](=O)[O-] | i | 1 | -2.9 | 98.0 | i | -7.9 | nt
